From ChEMBL document CHEMBL5674882, “Benzolactam-related compounds promote apoptosis of HIV-infected human cells via protein kinase C-induced HIV latency reversal” (J Biol Chem, 2019)
Activity calls are given as the source filed them. The calls are words filed in the database; no cut-off is given here.

Key:
J-Lat 6.3 (Homo sapiens) = test: Induction of apoptosis in human J-Lat 6.3 cells at 1 uM incubated for 48 hrs after pre-incubated for 2 hrs with 20 uM caspase inhibitor Q-VD-Oph by propidium iodide/annexin-V staining based flow cytometry
[1] = Toxicity in human PBMC assessed as reduction in cell viability after 5 days by WST8 assay; type: cell-based; details: time 5 day
Summary of the method: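 PBMC from a healthy donor exposed to drug, with viability determined at day 5. CC50 is the concentration reducing viability by 50%.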

ACH-2 cell line [2] = test: Induction of apoptosis in human ACH-2 cells at 1 uM incubated for 48 hrs by propidium iodide/annexin-V staining based flow cytometry (reference value: 3.16%); type: functional
U1 [3] = test: Induction of apoptosis in human U1 cells at 1 uM after 48 hrs by PI/annexin-V staining based flow cytometry; type: functional
[4] = Toxicity in human U-937 cells assessed as reduction in cell viability after 48 hrs by WST8 assay; type: cell-based
Summary of the method: (§1)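 Parental, uninfected lines (A3.01 for ACH-2, U937 for U1) at 5 × 10^5 cells/ml cultured with or without drug. Viable cells read at 48 h (day 2) and expressed as % of untreated control. CC50 taken as the concentration lowering viability by 50%.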

Jurkat = test: Induction of apoptosis in human Jurkat cells assessed as caspase-3 activation at 1 uM incubated for 24 hrs by flow cytometry; type: functional
Summary of the method: (§2)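 Cells fixed in 1% paraformaldehyde, permeabilized, stained 30 min on ice with anti-active caspase-3 mAb, and analysed by flow cytometry. Three independent experiments.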

ACH-2 cell line [5] = test: Induction of apoptosis in human ACH-2 cells assessed as caspase-3 activation at 1 uM incubated for 24 hrs by flow cytometry; type: functional
Summary of the method: as §2

[6] = Toxicity in human CD4+ T-cells assessed as increase in ratio of CD25+ cells incubated for 24 hrs by flow cytometry; type: cell-based; details: cd4+ t cell
Summary of the method: (§3)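 Primary CD4+ T-cells from healthy donors treated with drug for 24 h. Cells stained with anti-CD25 and anti-CD69 antibodies (plus CD3, CD4, HLA-DR) for 30 min on ice, then marker-positive proportions quantified by flow cytometry.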

U1 [7] = test: Induction of apoptosis in human U1 cells at 1 uM incubated for 48 hrs after pre-incubated for 2 hrs with 20 uM caspase inhibitor Q-VD-Oph by propidium iodide/annexin-V staining based flow cytometry; type: functional, cell-based
Summary of the method: (§4)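 ACH-2 or U1 cells pretreated 2 h with 20 µM pan-caspase inhibitor Q-VD-Oph, then exposed to 1 µM compound for 48 h. Annexin-V/PI staining by flow cytometry; apoptotic proportions compared with and without Q-VD-Oph. Mean ± S.D.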

U1 [8] = test: Induction of apoptosis in human U1 cells assessed as caspase-3 activation at 1 uM incubated for 24 hrs by flow cytometry (reference value: 1.86%); type: functional
Summary of the method: as §2

J-Lat 6.3 [9] = test: Induction of apoptosis in human J-Lat 6.3 cells assessed as caspase-3 activation at 1 uM incubated for 24 hrs by flow cytometry (reference value: 2.43%); type: functional
Summary of the method: as §2

[10] = Toxicity in human CD4+ T-cells assessed as increase in ratio of CD69+ cells incubated for 24 hrs by flow cytometry; type: cell-based; details: cd4+ t cell
Summary of the method: as §3

ACH-2 cell line [11] = test: Induction of apoptosis in human ACH-2 cells at 1 uM incubated for 48 hrs after pre-incubated for 2 hrs with 20 uM caspase inhibitor Q-VD-Oph by propidium iodide/annexin-V staining based flow cytometry; type: functional, cell-based
Summary of the method: as §4

ACH-2 cell line [12] = test: Induction of apoptosis in human ACH-2 cells assessed as cleaved-PARP level at 1 uM incubated for 24 hrs by flow cytometry (reference value: 1.64%); type: functional
Summary of the method: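 Cells fixed, permeabilized, stained on ice with anti-cleaved PARP (Asp-214) mAb; % cleaved-PARP cells by flow cytometry. Means ± S.D. of three independent experiments.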

U1 [13] = test: Induction of apoptosis in human U1 cells at 1 uM incubated for 48 hrs by propidium iodide/annexin-V staining based flow cytometry (reference value: 3.16%); type: functional
U1 [14] = test: Induction of apoptosis in human U1 cells assessed as caspase-3 activation at 1 uM incubated for 24 hrs by flow cytometry; type: functional
Summary of the method: as §2

[15] = Induction of apoptosis in human CEM A3.01 cells assessed as caspase-3 activation at 1 uM incubated for 24 hrs by flow cytometry; type: functional
Summary of the method: as §2

U-937 = test: Induction of apoptosis in human U-937 cells assessed as caspase-3 activation at 1 uM incubated for 24 hrs by flow cytometry; type: functional
Summary of the method: as §2

J-Lat 6.3 [16] = test: Induction of apoptosis in human J-Lat 6.3 cells at 1 uM incubated for 48 hrs by propidium iodide/annexin-V staining based flow cytometry (reference value: 3.16%); type: functional
[17] = Toxicity in human A3.01 cells assessed as reduction in cell viability after 48 hrs by WST8 assay; type: cell-based
Summary of the method: as §1

ACH-2 cell line [18] = test: Induction of apoptosis in human ACH-2 cells at 1 uM after 48 hrs by PI/annexin-V staining based flow cytometry; type: functional
J-Lat 6.3 [19] = test: Induction of apoptosis in human J-Lat 6.3 cells assessed as caspase-3 activation at 1 uM incubated for 24 hrs by flow cytometry; type: functional
Summary of the method: as §2

[20] = molecular target: T1, Protein kinase C (PKC) (Homo sapiens) (UniProt O94806+P41743+P17252+P05129+Q05655+P05771+Q05513+Q02156+P24723+Q15139+Q04759); test: Activation of PKC in human ACH-2 cells infected with latent HIV-1 assessed as reversal of HIV-1 latency by measuring increase in p24 antigen level at 1 to 10000 nM incubated for 48 hrs by chemiluminescent enzyme immunoassay; type: cell-based; details: ACH-2 cell line, dose 1-10000 nM
Summary of the method: (§5)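 ACH-2 or U1 cells (5 × 10^5 cells/ml) incubated 48 h with graded drug concentrations. Supernatant p24 antigen measured by automated chemiluminescent immunoassay. EC50 calculated taking the maximum response with excess PMA as 100%. Means ± S.D. of three independent experiments.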

[21] = molecular target: T1, Protein kinase C (PKC) (Homo sapiens); test: Activation of PKC in human U1 cells infected with latent HIV-1 assessed as reversal of HIV-1 latency by measuring increase in p24 antigen level at 1 to 10000 nM incubated for 48 hrs by chemiluminescent enzyme immunoassay; type: cell-based; details: dose 1-10000 nM
Summary of the method: as §5

[22] = molecular target: T1, Protein kinase C (PKC) (Homo sapiens); test: Activation of PKC in human J-Lat 6.3 cells infected with latent HIV-1 assessed as reversal of HIV-1 latency by measuring increase of GFP-positive cells at 10 uM in presence of pan-PKC inhibitor Go-6983 incubated for 24 hrs by flow cytometry; type: cell-based
Summary of the method: (§6)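 J-Lat 6.3 cells pretreated 3 h with a PKC inhibitor: Gö 6983 1 µM, Gö 6976 1 µM, GF 109203X 1 µM, PKCθ/δ inhibitor 10 µM, or Rottlerin 1 µM. Then exposed to 10 µM compound for 24 h; GFP-positive cells counted by flow cytometry. Mean ± S.D.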

[23] = molecular target: T1, Protein kinase C (PKC) (Homo sapiens); test: Activation of PKC in human J-Lat 6.3 cells infected with latent HIV-1 assessed as reversal of HIV-1 latency by measuring increase of GFP-positive cells at 10 uM in presence of PKC alpha/beta inhibitor Go-6976 incubated for 24 hrs by flow cytometry; type: cell-based
Summary of the method: as §6

Protein kinase C (PKC) [24] = test: Activation of PKC in human ACH-2 cells infected with latent HIV-1 assessed as reversal of HIV-1 latency by measuring increase in p24 antigen level incubated for 48 hrs by chemiluminescent enzyme immunoassay; type: cell-based; details: ach-2 cell line
[25] = molecular target: T1, Protein kinase C (PKC) (Homo sapiens); test: Activation of PKC in human J-Lat 6.3 cells infected with latent HIV-1 assessed as reversal of HIV-1 latency by measuring increase of GFP-positive cells at 10 uM in presence of PKC theta/delta/epsilon/eta inhibitor PKCtheta/delta inhibitor incubated for 24 hrs by flow cytometry; type: cell-based
Summary of the method: as §6

[26] = molecular target: T1, Protein kinase C (PKC) (Homo sapiens); test: Activation of PKC in human J-Lat 6.3 cells infected with latent HIV-1 assessed as reversal of HIV-1 latency by measuring increase of GFP-positive cells at 10 uM in presence of PKC alpha/beta/gamma inhibitor GF109203X incubated for 24 hrs by flow cytometry; type: cell-based
Summary of the method: as §6

[27] = molecular target: T1, Protein kinase C (PKC) (Homo sapiens); test: Activation of PKC in human J-Lat 6.3 cells infected with latent HIV-1 assessed as reversal of HIV-1 latency by measuring increase of GFP-positive cells at 10 uM in presence of PKC delta inhibitor Rottlerin incubated for 24 hrs by flow cytometry; type: cell-based
Summary of the method: as §6

Protein kinase C (PKC) [28] = test: Activation of PKC in human U1 cells infected with latent HIV-1 assessed as reversal of HIV-1 latency by measuring increase in p24 antigen level incubated for 48 hrs by chemiluminescent enzyme immunoassay; type: cell-based

SMILES | Activity (J-Lat 6.3 (Homo sapiens)) | CC50 at 120 h [1] [µM] | Activity (ACH-2 cell line [2]) [%] | Activity (U1 [3]) [%] | CC50 at 48 h [4] [µM] | Activity (Jurkat) [%] | Activity (ACH-2 cell line [5]) [%] | Activity (U1 [7]) | Activity (U1 [8]) [%] | Activity (J-Lat 6.3 [9]) [%] | Activity (ACH-2 cell line [11]) | Activity (ACH-2 cell line [12]) [%] | Activity (U1 [13]) [%] | Activity (U1 [14]) [%] | Activity [15] [%] | CC50 at 48 h [17] [µM] | Activity ([20]; filed as activator) | EC50 (Protein kinase C (PKC) [24]) [µM] | Activity ([21]; filed as activator) | EC50 (Protein kinase C (PKC) [28]) [µM] | further results
CC(=O)O[C@@]12C[C@@H](C)[C@@]3(O)[C@@H](C=C(CO)C[C@]4(O)C(=O)C(C)=C[C@@H]34)[C@@H]1C2(C)C [PROSTRATIN] | inactive | > 100 | 34.7 | 14.1 | > 100 | 1.47 | 14 | inactive | 7.83 | 15.6 | inactive | 15.2 | 12.7 | 29.9 | 1.06 | > 100 | – | – | – | – | Activity [6]: Non-Toxic; Activity [10]: Non-Toxic; Activity (U-937): 0.307%; Activity (J-Lat 6.3 [16]): 13.7%; Activity (ACH-2 cell line [18]): 37.7%; Activity (J-Lat 6.3 [19]): 8.66%
CC(C)[C@@H]1C(=O)N[C@H](CO)Cc2cc3c(cc2N1C)C(C)(C)CCC3(C)C | – | – | – | – | – | – | – | – | – | – | – | – | – | – | – | – | – | – | – | – | Activity [20]: inactive; Activity [21]: inactive
CCCCCCCCCCc1ccc2c(c1)N(C)[C@@H](C(C)C)C(=O)N[C@H](CO)CC2 | – | – | – | – | – | – | – | – | – | – | – | – | – | – | – | – | – | – | – | – | Activity [20]: inactive; Activity [21]: inactive
CC(C)[C@H]1C(=O)N[C@H](CO)Cc2c[nH]c3cccc(c23)N1C [INDOLACTUM] | inactive | > 100 | 45.1 | 18 | > 100 | 1.72 | 24.2 | inactive | 7.82 | 22.2 | inactive | 24.2 | 17.7 | 30.5 | 2.69 | > 100 | Active | 0.047 | Active | 0.36 | Activity [22]: inactive; Activity [23]: inactive; Activity [25]: inactive; Activity [26]: inactive; Activity (U-937): 0.584%; Activity (J-Lat 6.3 [16]): 15.7%; Activity [27]: inactive; Activity (ACH-2 cell line [18]): 47.1%; Activity (J-Lat 6.3 [19]): 14.1%
CCCCCCCCCCc1ccc2c(c1)N(C)[C@H](C(C)C)C(=O)N[C@H](CO)C2 | inactive | 18.9 | 18.2 | 6.1 | 39.2 | 0.587 | 11.5 | inactive | 4.66 | 4.35 | inactive | 10 | 5.9 | 8.42 | 1.26 | 17.8 | Active | 0.43 | Active | 2.33 | Activity [22]: inactive; Activity [23]: inactive; Activity [25]: inactive; Activity [26]: inactive; Activity (U-937): 0.127%; Activity (J-Lat 6.3 [16]): 7.95%; Activity [27]: inactive; Activity (ACH-2 cell line [18]): 20.4%; Activity (J-Lat 6.3 [19]): 2.25%
CC(C)[C@H]1C(=O)N[C@H](CO)Cc2cc3c(cc2N1C)C(C)(C)CCC3(C)C | – | 65.8 | – | – | 22.9 | – | – | – | – | – | – | – | – | – | – | 19.5 | Active | 2.91 | Active | 9.89 | –
CCCCCCCCCCc1ccc2c(c1)N(C)[C@H](C(C)C)C(=O)N[C@H](CO)CC2 | – | > 100 | – | – | > 100 | – | – | – | – | – | – | – | – | – | – | > 100 | Active | 1.54 | Active | 4 | –
